Data reported in ChEMBL document CHEMBL1687824, “Overexpression of patA and patB, which encode ABC transporters, is associated with fluoroquinolone resistance in clinical isolates of Streptococcus pneumoniae” (2011).
Values after ≈ are worked out from the molar mass of the structure shown.

What was measured:
Assay type in all cases: functional
[1] = test system: Streptococcus pneumoniae; experiment: Antibacterial activity against fluoroquinolone, dye-resistant Streptococcus pneumoniae by standardized agar doubling dilution method in presence of 50 uM sodium orthovanadate efflux pump inhibitor
How it was run: (§1)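 MIC by agar doubling dilution following BSAC guidelines. Strains grown in brain heart infusion broth 24 h at 37°C in 5% CO2. Where an efflux pump inhibitor applies, MIC redetermined with reserpine at 20 μg/ml or sodium orthovanadate at 50 μM. Synergy taken as a fall in MIC of ≥2 dilutions with inhibitor present. Dye resistance defined relative to R6 (both dyes ≥2 dilutions higher).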

[2] = test system: Streptococcus pneumoniae; experiment: Antibacterial activity against Streptococcus pneumoniae M50A overexpressing patA, patB and inactivated patA with single mutation by standardized agar doubling dilution method
How it was run: (§2)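 MICs were determined by agar doubling dilution following BSAC guidelines, with no efflux inhibitor. Strains were grown in brain heart infusion broth for 24 h at 37°C in 5% CO2. Species identity was confirmed by Gram stain, optochin sensitivity and capsule test. Control strain R6 was tested alongside.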

[3] = test system: Streptococcus pneumoniae; experiment: Antibacterial activity against Streptococcus pneumoniae M50B overexpressing patA, patB and inactivated patB with single mutation by standardized agar doubling dilution method; how it was run: as §2
[4] = test system: Streptococcus pneumoniae; experiment: Antibacterial activity against fluoroquinolone, dye-resistant Streptococcus pneumoniae M87 overexpressing patA, patB by standardized agar doubling dilution method; how it was run: as §1
[5] = test system: Streptococcus pneumoniae; experiment: Antibacterial activity against Streptococcus pneumoniae M87A overexpressing patA, patB and inactivated patA with single mutation by standardized agar doubling dilution method; how it was run: as §2
[6] = test system: Streptococcus pneumoniae; experiment: Antibacterial activity against Streptococcus pneumoniae M311 overexpressing patA, patB and inactivated patA with single mutation by standardized agar doubling dilution method
How it was run: (§3)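 MICs determined by BSAC standardized agar doubling dilution. Strains were grown in brain heart infusion broth for 24 h at 37°C in 5% CO2. Inhibitor arms had reserpine at 20 μg/ml or sodium orthovanadate at 50 μM in the agar. Mutants were made by transforming magellan2 insertion amplimers into clinical isolates and selecting on spectinomycin 100 mg/liter, with a no-DNA spontaneous-mutation control.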

[7] = test system: Streptococcus pneumoniae; experiment: Antibacterial activity against Streptococcus pneumoniae M311B overexpressing patA, patB and inactivated patB with single mutation by standardized agar doubling dilution method; how it was run: as §3
[8] = test system: Streptococcus pneumoniae; experiment: Antibacterial activity against Streptococcus pneumoniae M316 overexpressing patA, patB and inactivated patA with single mutation by standardized agar doubling dilution method; how it was run: as §2
[9] = test system: Streptococcus pneumoniae; experiment: Antibacterial activity against Streptococcus pneumoniae M306 overexpressing patA, patB and inactivated patB with single mutation by standardized agar doubling dilution method; how it was run: as §3
[10] = test system: Streptococcus pneumoniae; experiment: Antibacterial activity against Streptococcus pneumoniae M307 overexpressing patA, patB and inactivated patB with single mutation by standardized agar doubling dilution method; how it was run: as §3
[11] = test system: Streptococcus pneumoniae; experiment: Antibacterial activity against dye-resistant Streptococcus pneumoniae M46 DR overexpressing patA, patB by standardized agar doubling dilution method; how it was run: as §2
[12] = test system: Streptococcus pneumoniae; experiment: Antibacterial activity against Streptococcus pneumoniae M46A overexpressing patA, patB and inactivated patA with single mutation by standardized agar doubling dilution method; how it was run: as §2
[13] = test system: Streptococcus pneumoniae; experiment: Antibacterial activity against Streptococcus pneumoniae M46B overexpressing patA, patB and inactivated patB with single mutation by standardized agar doubling dilution method; how it was run: as §2
[14] = test system: Streptococcus pneumoniae; experiment: Antibacterial activity against Streptococcus pneumoniae M309 overexpressing patA, patB and inactivated patB with single mutation by standardized agar doubling dilution method; how it was run: as §3
[15] = test system: Streptococcus pneumoniae; experiment: Antibacterial activity against Streptococcus pneumoniae M87B overexpressing patA, patB and inactivated patB with single mutation by standardized agar doubling dilution method in presence of 20 ug/ml reserpine efflux pump inhibitor
How it was run: (§4)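 MICs were determined by BSAC agar doubling dilution in the presence of reserpine at 20 μg/ml. Strains were grown in BHI broth for 24 h at 37°C in 5% CO2, with R6 as control. Synergy was defined as an MIC drop of ≥2 dilutions with the inhibitor.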

[16] = test system: Streptococcus pneumoniae; experiment: Antibacterial activity against fluoroquinolone, dye-resistant Streptococcus pneumoniae M297 overexpressing patA, patB by standardized agar doubling dilution method in presence of 20 ug/ml reserpine efflux pump inhibitor; how it was run: as §1
[17] = test system: Streptococcus pneumoniae; experiment: Antibacterial activity against Streptococcus pneumoniae M311B overexpressing patA, patB and inactivated patB with single mutation by standardized agar doubling dilution method in presence of 20 ug/ml reserpine efflux pump inhibitor; how it was run: as §3
[18] = test system: Streptococcus pneumoniae; experiment: Antibacterial activity against Streptococcus pneumoniae M319 overexpressing patA, patB and inactivated patB with single mutation by standardized agar doubling dilution method in presence of 20 ug/ml reserpine efflux pump inhibitor; how it was run: as §4
[19] = test system: Streptococcus pneumoniae; experiment: Antibacterial activity against Streptococcus pneumoniae M315 overexpressing patA, patB and inactivated patA with single mutation by standardized agar doubling dilution method in presence of 20 ug/ml reserpine efflux pump inhibitor; how it was run: as §3
[20] = test system: Streptococcus pneumoniae; experiment: Antibacterial activity against Streptococcus pneumoniae M300 overexpressing patA, patB and inactivated patA with single mutation by standardized agar doubling dilution method in presence of 20 ug/ml reserpine efflux pump inhibitor; how it was run: as §3
[21] = test system: Streptococcus pneumoniae; experiment: Antibacterial activity against Streptococcus pneumoniae M55B overexpressing patA, patB and inactivated patB with single mutation by standardized agar doubling dilution method in presence of 20 ug/ml reserpine efflux pump inhibitor; how it was run: as §4
[22] = test system: Streptococcus pneumoniae; experiment: Antibacterial activity against Streptococcus pneumoniae M303 overexpressing patA, patB and inactivated patA with single mutation by standardized agar doubling dilution method in presence of 20 ug/ml reserpine efflux pump inhibitor; how it was run: as §3
[23] = test system: Streptococcus pneumoniae; experiment: Antibacterial activity against Streptococcus pneumoniae M45A overexpressing patA, patB and inactivated patA with single mutation by standardized agar doubling dilution method in presence of 50 uM sodium orthovanadate efflux pump inhibitor
How it was run: (§5)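 MICs were determined by BSAC agar doubling dilution in the presence of sodium orthovanadate at 50 μM. Cultures were grown in BHI broth for 24 h at 37°C in 5% CO2, with R6 as control. Synergy was defined as an MIC reduction of ≥2 dilutions with the inhibitor present.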

[24] = test system: Streptococcus pneumoniae; experiment: Antibacterial activity against Streptococcus pneumoniae M87B overexpressing patA, patB and inactivated patB with single mutation by standardized agar doubling dilution method in presence of 50 uM sodium orthovanadate efflux pump inhibitor; how it was run: as §5
[25] = test system: Streptococcus pneumoniae; experiment: Antibacterial activity against Streptococcus pneumoniae M311 overexpressing patA, patB and inactivated patA with single mutation by standardized agar doubling dilution method in presence of 50 uM sodium orthovanadate efflux pump inhibitor; how it was run: as §3
[26] = test system: Streptococcus pneumoniae; experiment: Antibacterial activity against Streptococcus pneumoniae M311B overexpressing patA, patB and inactivated patB with single mutation by standardized agar doubling dilution method in presence of 50 uM sodium orthovanadate efflux pump inhibitor; how it was run: as §3
[27] = test system: Streptococcus pneumoniae; experiment: Antibacterial activity against fluoroquinolone-resistant Streptococcus pneumoniae M100 FQ-R overexpressing patA, patB by standardized agar doubling dilution method in presence of 50 uM sodium orthovanadate efflux pump inhibitor
How it was run: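 MIC by agar doubling dilution per BSAC guidelines; strains pregrown in brain heart infusion broth 24 h, 37°C, 5% CO2. MICs measured alone and with efflux pump inhibitors reserpine (20 μg/ml) or sodium orthovanadate (50 μM); synergy defined as ≥2-dilution MIC reduction in presence of inhibitor.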

[28] = test system: Streptococcus pneumoniae; experiment: Antibacterial activity against Streptococcus pneumoniae M315 overexpressing patA, patB and inactivated patA with single mutation by standardized agar doubling dilution method in presence of 50 uM sodium orthovanadate efflux pump inhibitor; how it was run: as §5
[29] = test system: Streptococcus pneumoniae; experiment: Antibacterial activity against Streptococcus pneumoniae M303 overexpressing patA, patB and inactivated patA with single mutation by standardized agar doubling dilution method in presence of 50 uM sodium orthovanadate efflux pump inhibitor; how it was run: as §3

Compound | MIC90 [1] [µg/mL] | MIC [2] [µg/mL] | MIC [3] [µg/mL] | MIC [4] [µg/mL] | MIC [5] [µg/mL] | MIC [6] [µg/mL] | MIC [7] [µg/mL] | MIC [8] [µg/mL] | MIC [9] [µg/mL] | MIC [10] [µg/mL] | MIC [11] [µg/mL] | MIC [12] [µg/mL] | MIC [13] [µg/mL] | MIC [14] [µg/mL] | MIC [15] [µg/mL] | MIC [16] [µg/mL] | MIC [17] [µg/mL] | MIC [18] [µg/mL] | MIC [19] [µg/mL] | MIC [20] [µg/mL] | other results
O=C(O)c1cn(C2CC2)c2cc(N3CCNCC3)c(F)cc2c1=O [CIPROFLOXACIN] | 8 | 4 (≈ 12.1 µM) | 4 (≈ 12.1 µM) | 32 (≈ 96.6 µM) | 8 (≈ 24.1 µM) | 8 (≈ 24.1 µM) | 8 (≈ 24.1 µM) | 8 (≈ 24.1 µM) | 4 (≈ 12.1 µM) | 8 (≈ 24.1 µM) | 0.25 (≈ 0.754 µM) | 0.12 (≈ 0.362 µM) | 0.12 (≈ 0.362 µM) | 4 (≈ 12.1 µM) | 8 | 2 | 4 | 16 | 1 | 2 | MIC [21]: 2 µg/mL; MIC [22]: 1 µg/mL; MIC [23]: 1 µg/mL; MIC [24]: 8 µg/mL; MIC [25]: 4 µg/mL; MIC [26]: 4 µg/mL; MIC [27]: 1 µg/mL; MIC [28]: 0.12 µg/mL; MIC [29]: 0.12 µg/mL
CC[n+]1c(-c2ccccc2)c2cc(N)ccc2c2ccc(N)cc21.[Br-] [HOMIDIUM BROMIDE] | 1 | 0.5 | 0.5 | 4 | 0.5 | 0.5 | 0.5 | 0.25 | 0.25 | 2 | 16 | 0.5 | 0.5 | 16 | 0.5 | 0.5 | 0.5 | 0.5 | 0.12 | 0.5 | MIC [21]: 0.5 µg/mL; MIC [22]: 0.5 µg/mL; MIC [23]: 0.5 µg/mL; MIC [24]: 0.5 µg/mL; MIC [25]: 8 µg/mL; MIC [26]: 8 µg/mL; MIC [27]: 1 µg/mL; MIC [28]: 0.25 µg/mL; MIC [29]: 1 µg/mL
